An excerpt weighted towards active compounds, which were near 2.9% of everything screened.
TRPC4 potent – TRPC4 (mouse) allosteric potentiation; HEK293 TRPC4beta/mu-opioid, DAMGO EC20, Fluo-4 Ca2+ flux; hits give high values; B-score at 10 µM; Q9QUQ5; AID 2227; 310,000 compounds, 0.42% hits;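 active means B-score of calcium response area above 5 SD of library B-scores, with initial fluorescence ratio within 5 SD of library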;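 further: B-score of integrated fluorescence ratio over time as area under calcium response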
TRPC6 inhibitor – mouse TRPC6 channel inhibition; Q61143; HEK293-TRPC6, membrane potential dye, ACh-evoked depolarization; hits give low values; B-score at 10 µM; 310,000 compounds, 1.1% hits; AID 2553;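 active means B-score under library mean minus 3 SD, initial fluorescence not abnormally high, positive integrated signal ratio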;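 further: B-score derived from integrated fluorescence ratio over the kinetic read; more negative B-score means stronger inhibition of depolarization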
TRPC4 block – inhibitors of mouse TRPC4 channel | Q9QUQ5 | HEK293 TRPC4beta/mu-opioid, DAMGO-evoked Fluo4 calcium flux; hits give low values | B-score at 10 µM | 300,000 compounds, 0.39% hits;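 active means B-score over 3 SD under the library average, no early fluorescence shift, positive overall ratio signal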
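Assay system: HEK293 cells with stable TRPC4beta plus mu-opioid receptor expression; Probe or stimulus: DAMGO in two steps, submaximal then maximal; Dosing: single-point compound dosing; Measured by: Fluo4 calcium-dye fluorescence, kinetic read; Read-out basis: B score from integrated Fluo4 fluorescence ratio.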
TRPC6 act – activates the mouse TRPC6 cation channel; Q61143; B-score at 10 µM; HEK293-TRPC6 membrane potential dye fluorescence; hits give high values; 310,000 compounds, 0.13% hits;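 active means B-score of the integrated fluorescence ratio above library mean plus 3 SD, and starting fluorescence ratio within library mean plus 5 SD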;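 further: higher score means more depolarization so channel activation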
Kir21 block – inhibitors of mouse Kir2.1 inward-rectifier potassium channel; AID 1672; B-score at 10 µM; 310,000 compounds, 0.85% hits; HEK293-Kir2.1, FluxOR thallium flux fluorescence; hits give low values; P35561;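 active means fluorescence ratio B-score at or below minus 3 SD of library scores, with starting-brightness B-score within 2 SD, cut at about -4.2 in these data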;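 further: channel flux triggered by added potassium and thallium sulfate stimulus; B-score of peak minus minimum fluorescence over baseline after thallium stimulus; more negative B-score means stronger Kir2.1 block with less thallium influx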
Target sequence (P35561 whole entry, looked up): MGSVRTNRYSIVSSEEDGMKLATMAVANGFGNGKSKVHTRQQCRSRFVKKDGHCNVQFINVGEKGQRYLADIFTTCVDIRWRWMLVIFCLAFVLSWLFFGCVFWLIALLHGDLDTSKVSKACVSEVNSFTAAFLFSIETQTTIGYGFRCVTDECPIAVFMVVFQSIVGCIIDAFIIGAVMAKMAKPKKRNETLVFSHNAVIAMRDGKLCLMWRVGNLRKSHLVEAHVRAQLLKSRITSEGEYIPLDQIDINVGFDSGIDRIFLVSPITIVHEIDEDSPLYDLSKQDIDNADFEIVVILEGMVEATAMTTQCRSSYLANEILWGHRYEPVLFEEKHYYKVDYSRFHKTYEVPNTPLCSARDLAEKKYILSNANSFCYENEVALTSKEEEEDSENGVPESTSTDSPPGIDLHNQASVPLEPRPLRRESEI
TRPC4 act – opens the mouse TRPC4 cation channel | Q9QUQ5 | HEK293 TRPC4beta/mu-opioid, Fluo4 calcium fluorescence; hits give high values | B-score at 10 µM | 310,000 compounds, 0.49% hits;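 active means B-score above 5 SD of library B-scores, and initial fluorescence ratio not above library mean plus 5 SD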;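 further: positive B-score marks a calcium rise read as TRPC4 activation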
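Assay system: HEK293 stable line with TRPC4beta plus mu-opioid receptor. Times: dye 45 min RT, read 110 s. Measured by: kinetic Fluo4 calcium fluorescence. Measure: B score of integrated ratio. Controls: assay buffer as low control, maximal DAMGO as high control.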
TRPC4 sel inh 2 – second selectivity test of TRPC6 inhibitors: effect on mouse TRPC4; shares compounds with TRPC6 inhibitor; 920 compounds, 42% hits; HEK293 TRPC4/MOR, membrane potential dye fluorescence; channel activated by saturating DAMGO dose; inhibition, % at 10 µM;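 active means compounds whose fluorescence signal differed from control wells by over 3 SD, either direction, in both duplicate plates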
TRPC4 spec – mouse TRPC4 off-target activity of TRPC6 inhibitors | shares compounds with TRPC6 inhibitor | HEK293 TRPC4/mu-opioid, membrane potential fluorescence | activity change, negative = inhibition, % at 10 µM | 920 compounds, 61% hits | AID 2777;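 active means rise or fall in signal beyond 3 SD of buffer-only wells in both replicate plates, either sign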;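 further: integrated kinetic ratio of fluorescence range over baseline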
HEK293 MPD ctr 2-1 – second check of TRPC6 inhibitor effects in parental HEK293 cells. AID 2779. signal change vs control, % at 10 µM. shares compounds with TRPC6 inhibitor. 920 compounds, 31% hits. parental HEK293 membrane potential dye fluorescence; maximal acetylcholine challenge after compound addition;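 active means membrane potential signal moving either way by over 3 SD of the maximum-effect control, in both duplicate plates, meaning non-specific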
HEK293 MPD ctr-1 – counter-screen for TRPC6 inhibitors: effect in parental HEK293 cells | membrane potential signal change, % at 10 µM | parental HEK293 membrane potential dye fluorescence | 920 compounds, 60% hits | shares compounds with TRPC6 inhibitor | AID 2780;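 active means membrane potential signal shifting up or down by more than 3 SD of buffer-only wells, on both duplicate plates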
HEK293 MPD ctr-2 – checks TRPC6 modulator effects in parental HEK293 cells. membrane potential signal change, % at 10 µM. AID 488924. shares compounds with TRPC6 inhibitor. membrane potential dye fluorescence. 2,400 compounds, 51% hits;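 active means membrane potential signal moves up or down beyond 5 SD from buffer-only wells, on both duplicate plates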
HEK293 MPD ctr 2-2 – second counter-screen for TRPC6 modulators: effect in parental HEK293 cells. shares compounds with TRPC6 inhibitor. membrane potential dye fluorescence; after compound, maximal acetylcholine stimulation. inhibition, % at 10 µM. 2,400 compounds, 14% hits. AID 488926;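 active means membrane potential signal drops by more than 5 SD from the mean control signal, in both duplicate plates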;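 further: plate controls were acetylcholine ECmax control wells for no effect and buffer only wells for full effect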
TRPC4/MOR mod – mouse TRPC4 off-target activity of TRPC6 modulators | shares compounds with TRPC6 inhibitor | HEK293 TRPC4/mu-opioid, membrane potential fluorescence | percent change from control (negative = decrease, positive = increase), % at 10 µM | 2,400 compounds, 69% hits;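 active means membrane potential signal moved up or down beyond 5 SD of buffer control wells, in both duplicate plates, actives on both sides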;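 further: plate controls were assay buffer wells for no effect and DAMGO maximal-effect wells for full effect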
TRPC4 ctr inh 2 – second check of whether TRPC6 modulators also affect mouse TRPC4; AID 488928; inhibition, % at 10 µM; 2,400 compounds, 55% hits; HEK293 TRPC4/mu-opioid, membrane potential dye fluorescence; stimulated with maximal-effect DAMGO; shares compounds with TRPC6 inhibitor;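 active means drop in membrane potential signal beyond 5 SD of the control wells in both duplicate plates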;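 further: TRPC4 counter screen for TRPC6 hits run under conditions tuned for TRPC6 not TRPC4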
TRPC6 block conf – mouse TRPC6 inhibitor confirmation. shares compounds with TRPC6 inhibitor. HEK293-TRPC6, membrane potential dye, ACh-evoked depolarization. inhibition, % at 10 µM. 3,300 compounds, 43% hits;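 active means fluorescence ratio falls more than 5 SD below the full-stimulation control mean, in both duplicate runs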;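 further: integrated fluorescence ratio of peak minus minimum over baseline after agonist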
TRPC6 act confirm – mouse TRPC6 activator confirmation; activation, % at 10 µM; shares compounds with TRPC6 inhibitor; 2,800 compounds, 11% hits; HEK293-TRPC6 membrane potential dye fluorescence, FDSS;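 active means ratio signal rise beyond 5 SD above unstimulated control wells' mean, seen in both duplicate runs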;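 further: plate controls were buffer EC0 wells for no effect and acetylcholine ECmax response for full effect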
Active calls of the source: *; i = inactive; / = no result shown.

SMILES	TRPC4 potent	TRPC6 inhibitor	TRPC4 block	TRPC6 act	Kir21 block	TRPC4 act	TRPC4 sel inh 2	TRPC4 spec	HEK293 MPD ctr 2-1	HEK293 MPD ctr-1	TRPC6 block conf	TRPC6 act confirm	others
COc1ccccc1NC(=O)Nc1cnccn1	i	i	i	i	2.07	i	/	/	/	/	/	/
Cc1c(F)cccc1NS(=O)(=O)c1ccc2c(c1)c(C)cc(=O)n2C	i	-6.85*	i	i	-2.56	i	i	i	i	i	i	i
COc1ccc(-c2cc(C(F)(F)F)nc(SCCC(=O)Nc3cc(C)on3)n2)cc1	i	i	i	i	0.33	i	/	/	/	/	/	/
O=C(CN1CCN(S(=O)(=O)c2ccccc2)CC1)Nc1cccc(C(F)(F)F)c1	i	i	i	i	1.36	i	/	/	/	/	/	/
Cn1c(=O)c2c(nc(N3CCCCCC3)n2Cc2cccc3ccccc23)n(C)c1=O	13*	-8.83*	i	i	0.33	i	i	i	i	i	i	i
CCOC(=O)c1ccc2ncc(C(=O)OCC)c(NCCN(C)C)c2c1	i	-9.49*	i	i	-1.94	i	i	-18.9%*	i	-296.5%*	i	i
CCOC(=O)C1CCN(c2nc3ccccc3nc2C(C#N)C(=O)OC(C)COC)CC1 (centres undefined)	i	i	i	i	0.99	i	/	/	/	/	/	/
CC1=CC=CN2C1=NC(=O)CC2(C)C(=O)N(CC(=O)NC1CCCC1)Cc1ccccc1 (centres undefined)	i	i	i	i	1.53	i	/	/	/	/	/	/
CCc1cccc(C)c1NC(=O)C1CCCN(S(C)(=O)=O)C1 (centres undefined)	i	i	i	i	0.6	i	/	/	/	/	/	/
C=CCOC(=O)C1=C(C)OC(N)=C(C#N)C1c1ccc2c(c1)OCO2 (centres undefined)	i	i	i	i	-1.25	i	/	/	/	/	/	/
CN(C)CCCN1c2ccccc2Sc2ccccc21	i	-6.39*	i	i	-2.13	i	/	/	/	/	44.5%*	i	HEK293 MPD ctr-2=i;HEK293 MPD ctr 2-2=i;TRPC4/MOR mod=i;TRPC4 ctr inh 2=58.0%*
COc1ccc(S(=O)(=O)N2CCCCCC2)cc1NC(=O)Cc1ccccc1F	i	-8.92*	i	16.3*	0.01	i	/	/	/	/	i	i	HEK293 MPD ctr-2=i;HEK293 MPD ctr 2-2=i;TRPC4/MOR mod=i;TRPC4 ctr inh 2=i
N#C/C(=C\c1c[nH]c2ccccc12)C(N)=O	i	i	i	i	0.45	i	/	/	/	/	/	/
Cc1ccc(-n2c(SCC(=O)Nc3cc(C)on3)nc3c([nH]c4ccccc43)c2=O)cc1	i	i	i	i	-0.33	i	/	/	/	/	/	/
CCOc1ccc(Br)cc1S(=O)(=O)N1CC(C)OC(C)C1 (centres undefined)	i	i	i	i	-2.57	i	/	/	/	/	/	/
C[N+]1(CN2C(=O)C3C4C=CC(C4)C3C2=O)CCCCC1 (centres undefined)	i	-5.56*	i	i	0.42	i	/	/	/	/	48.5%*	i	HEK293 MPD ctr-2=i;HEK293 MPD ctr 2-2=i;TRPC4/MOR mod=i;TRPC4 ctr inh 2=i
CCOc1ccccc1NC(=O)c1ccccc1-c1nc(-c2ccccc2)no1	i	i	i	i	-0.81	i	/	/	/	/	/	/
C(#Cc1ccccc1)C[N+]1(CC#Cc2cccc3ccccc23)CCOCC1	i	-5*	i	i	-0.54	i	/	/	/	/	i	i	HEK293 MPD ctr-2=-78.5%*;HEK293 MPD ctr 2-2=i;TRPC4/MOR mod=-16.5%*;TRPC4 ctr inh 2=i
CCCC(=O)Nc1ccc(NC(=O)c2ccccn2)cn1	i	i	i	i	-0.37	i	/	/	/	/	/	/
COc1ccc(F)c(CN2CCC(N3CCC(C(=O)N4CCOCC4)CC3)CC2)c1	i	i	i	i	-0.49	i	/	/	/	/	/	/
CN(C)CCNc1c2c(nc3ccccc13)CCC2	i	-9.05*	i	i	0.21	i	/	/	/	/	74.0%*	i	HEK293 MPD ctr-2=-202.5%*;HEK293 MPD ctr 2-2=110.5%*;TRPC4/MOR mod=-36.5%*;TRPC4 ctr inh 2=77.0%*
Cc1cc(NCCCn2ccnc2)n2nc(-c3ccc(Cl)cc3)cc2n1	i	-11.1*	i	i	-1.73	i	/	/	/	/	54.0%*	i	HEK293 MPD ctr-2=i;HEK293 MPD ctr 2-2=100.5%*;TRPC4/MOR mod=20.0%*;TRPC4 ctr inh 2=54.0%*
Oc1ccc(Cl)cc1Cc1cc(Cl)ccc1O	i	-5.12*	i	i	-5.98*	i	/	/	/	/	66.5%*	i	HEK293 MPD ctr-2=i;HEK293 MPD ctr 2-2=69.0%*;TRPC4/MOR mod=-12.5%*;TRPC4 ctr inh 2=63.0%*
Cc1cc2oc3cc(NCCC4CCCN4C)ccc3c(=O)c2cc1C (centres undefined)	i	-5.93*	i	i	-0.78	i	/	/	/	/	49.5%*	i	HEK293 MPD ctr-2=i;HEK293 MPD ctr 2-2=84.0%*;TRPC4/MOR mod=-11.0%*;TRPC4 ctr inh 2=76.5%*
O=C(CCCN1CCC(c2ccccc2)C1)c1ccc2c(c1)OCCO2 (centres undefined)	i	-6.5*	i	i	-1.53	i	/	/	/	/	67.5%*	/	HEK293 MPD ctr-2=111.5%*;HEK293 MPD ctr 2-2=i;TRPC4/MOR mod=i;TRPC4 ctr inh 2=77.0%*
Cc1ccsc1C1Nc2ccccc2-c2nc3ccccc3n21 (centres undefined)	i	i	i	i	-0.26	i	/	/	/	/	/	/
